Source: ChEMBL document CHEMBL1141037, “Synthesis and in vitro pharmacological studies of C(4) modified salvinorin A analogues” (Bioorg Med Chem Lett, 2005)

What was measured:
[1] = molecular target: T1, Kappa-type opioid receptor (Homo sapiens, UniProt P41145); experiment: Binding affinity for […] [3H]diprenorphine against human Opioid receptor kappa expressed in chinese hamster ovary cells (CHO cells); assay type: cell-based
Outline: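 Competitive displacement of [3H]diprenorphine binding to membranes from CHO cells stably transfected with human KOR; compounds were first screened at a single concentration.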

[2] = molecular target: T1, Kappa-type opioid receptor; experiment: Concentration required to enhance [35S]GTP-gamma-S, binding to human Opioid receptor kappa expressed in CHO cells; assay type: functional, cell-based
Outline: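 [35S]GTPγS binding to membranes of CHO cells stably expressing human KOR; EC50 for agonist-stimulated enhancement of binding; means of at least three independent experiments run in duplicate.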

[3] = molecular target: T1, Kappa-type opioid receptor; experiment: Percent maximal response in enhanced [35S]GTP-gamma-S, binding to human Opioid receptor kappa expressed in CHO cells relative to U50,488H; assay type: functional, cell-based
Outline: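 Agonist stimulation of [35S]GTPγS binding to membranes of CHO-hKOR cells; efficacy is maximal response expressed as % of that of U50,488H; means of at least three independent experiments run in duplicate.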

T1 sequence (P41145 whole entry): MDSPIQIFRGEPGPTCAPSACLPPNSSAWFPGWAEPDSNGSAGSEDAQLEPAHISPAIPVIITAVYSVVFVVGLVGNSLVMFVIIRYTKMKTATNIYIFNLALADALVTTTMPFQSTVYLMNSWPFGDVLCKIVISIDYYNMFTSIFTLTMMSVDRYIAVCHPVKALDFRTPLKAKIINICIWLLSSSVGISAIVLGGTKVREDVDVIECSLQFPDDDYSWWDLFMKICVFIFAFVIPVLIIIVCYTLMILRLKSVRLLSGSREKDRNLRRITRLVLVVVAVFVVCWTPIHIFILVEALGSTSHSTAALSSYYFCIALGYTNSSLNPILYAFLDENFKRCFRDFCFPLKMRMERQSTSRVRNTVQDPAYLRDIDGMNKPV

SMILES | Ki [1] [nM] | EC50 [2] [nM] | Efficacy [3] [%]
CC(=O)O[C@H]1C[C@@H](C(=O)NC(C)C(=O)OCc2ccccc2)[C@]2(C)CC[C@H]3C(=O)O[C@H](c4ccoc4)C[C@]3(C)[C@H]2C1=O (some centres undefined) | 26.9 | 46.7 | 95
C#CCCOC(=O)[C@@H]1C[C@H](OC(C)=O)C(=O)[C@H]2[C@@]1(C)CC[C@H]1C(=O)O[C@H](c3ccoc3)C[C@]21C | > 1000 |  | 
CCCCCOC(=O)[C@@H]1C[C@H](OC(C)=O)C(=O)[C@H]2[C@@]1(C)CC[C@H]1C(=O)O[C@H](c3ccoc3)C[C@]21C | > 1000 |  | 
CC(=O)O[C@H]1C[C@@H](C(=O)NC(Cc2c[nH]cn2)C(=O)OCc2ccccc2)[C@]2(C)CC[C@H]3C(=O)O[C@H](c4ccoc4)C[C@]3(C)[C@H]2C1=O (some centres undefined) | > 1000 |  | 
C#CCCCOC(=O)[C@@H]1C[C@H](OC(C)=O)C(=O)[C@H]2[C@@]1(C)CC[C@H]1C(=O)O[C@H](c3ccoc3)C[C@]21C | 201 | 224 | 104
CC(=O)O[C@H]1C[C@@H](C(=O)NCc2ccccc2)[C@]2(C)CC[C@H]3C(=O)O[C@H](c4ccoc4)C[C@]3(C)[C@H]2C1=O | > 1000 |  | 
CCCOC(=O)[C@@H]1C[C@H](OC(C)=O)C(=O)[C@H]2[C@@]1(C)CC[C@H]1C(=O)O[C@H](c3ccoc3)C[C@]21C | > 1000 |  | 
C=CCOC(=O)[C@@H]1C[C@H](OC(C)=O)C(=O)[C@H]2[C@@]1(C)CC[C@H]1C(=O)O[C@H](c3ccoc3)C[C@]21C | > 1000 |  | 
COCOC(=O)[C@@H]1C[C@H](OC(C)=O)C(=O)[C@H]2[C@@]1(C)CC[C@H]1C(=O)O[C@H](c3ccoc3)C[C@]21C | 99.6 | 58.2 | 105
CC(=O)O[C@H]1C[C@@H](C(=O)OCc2ccccc2)[C@]2(C)CC[C@H]3C(=O)O[C@H](c4ccoc4)C[C@]3(C)[C@H]2C1=O | > 1000 |  | 
CCOC(=O)[C@@H]1C[C@H](OC(C)=O)C(=O)[C@H]2[C@@]1(C)CC[C@H]1C(=O)O[C@H](c3ccoc3)C[C@]21C | 28.5 | 94.4 | 110
CC(=O)O[C@H]1C[C@@H](C(=O)NC(C)C(=O)OCc2ccccc2)[C@]2(C)CC[C@@H]3C(=O)O[C@H](c4ccoc4)C[C@]3(C)[C@H]2C1=O (some centres undefined) | > 1000 |  | 
CC(=O)O[C@H]1C[C@@H](C(=O)O)[C@]2(C)CC[C@H]3C(=O)O[C@H](c4ccoc4)C[C@]3(C)[C@H]2C1=O | > 1000 |  | 
CC(=O)O[C@H]1C[C@@H](C(=O)NC2CC2)[C@]2(C)CC[C@@H]3C(=O)O[C@H](c4ccoc4)C[C@]3(C)[C@H]2C1=O | 475 | 840 | 95
CC(=O)O[C@H]1C[C@@H](C(=O)NCC(=O)OCc2ccccc2)[C@]2(C)CC[C@H]3C(=O)O[C@H](c4ccoc4)C[C@]3(C)[C@H]2C1=O | 470 | 227 | 105
CC(=O)O[C@H]1C[C@@H](C(=O)NCCc2ccccc2)[C@]2(C)CC[C@H]3C(=O)O[C@H](c4ccoc4)C[C@]3(C)[C@H]2C1=O | > 1000 |  | 

SMILES | Ki [1] [nM] | EC50 [2] [nM] | Efficacy [3] [%]
CC(=O)O[C@H]1C[C@@H](C(=O)N2CCCC2C(=O)OCc2ccccc2)[C@]2(C)CC[C@@H]3C(=O)O[C@H](c4ccoc4)C[C@]3(C)[C@H]2C1=O (some centres undefined) | > 1000 |  | 
CCCCCCCCOC(=O)[C@@H]1C[C@H](OC(C)=O)C(=O)[C@H]2[C@@]1(C)CC[C@H]1C(=O)O[C@H](c3ccoc3)C[C@]21C | > 1000 |  | 
CC(=O)O[C@H]1C[C@@H](C(=O)NCC(=O)OCc2ccccc2)[C@]2(C)CC[C@@H]3C(=O)O[C@H](c4ccoc4)C[C@]3(C)[C@H]2C1=O | > 1000 |  | 
CC(=O)O[C@H]1C[C@@H](C(=O)NCCO)[C@]2(C)CC[C@H]3C(=O)O[C@H](c4ccoc4)C[C@]3(C)[C@H]2C1=O | > 1000 |  | 
CC(=O)O[C@H]1C[C@@H](C(=O)O)[C@]2(C)CC[C@@H]3C(=O)O[C@H](c4ccoc4)C[C@]3(C)[C@H]2C1=O | 48.6 | 74.1 | 94
CC(=O)O[C@H]1C[C@@H](C(=O)N2CCCC2C(=O)OCc2ccccc2)[C@]2(C)CC[C@H]3C(=O)O[C@H](c4ccoc4)C[C@]3(C)[C@H]2C1=O (some centres undefined) | 210 | 348 | 100
CC(=O)O[C@H]1C[C@@H](C(=O)NN2CCOCC2)[C@]2(C)CC[C@H]3C(=O)O[C@H](c4ccoc4)C[C@]3(C)[C@H]2C1=O | > 1000 |  | 
CC(=O)O[C@H]1C[C@@H](C(=O)NN2CCC(C)CC2)[C@]2(C)CC[C@H]3C(=O)O[C@H](c4ccoc4)C[C@]3(C)[C@H]2C1=O | > 1000 |  | 
CC(=O)O[C@H]1C[C@@H](C(=O)NCCC#N)[C@]2(C)CC[C@H]3C(=O)O[C@H](c4ccoc4)C[C@]3(C)[C@H]2C1=O | > 1000 |  | 
CC(=O)O[C@H]1C[C@@H](C(=O)NC(CO)C(=O)OCc2ccccc2)[C@]2(C)CC[C@H]3C(=O)O[C@H](c4ccoc4)C[C@]3(C)[C@H]2C1=O (some centres undefined) | > 1000 |  | 
CCCCOC(=O)[C@@H]1C[C@H](OC(C)=O)C(=O)[C@H]2[C@@]1(C)CC[C@H]1C(=O)O[C@H](c3ccoc3)C[C@]21C | > 1000 |  | 
CCOC(=O)[C@@H]1C[C@H](OC(C)=O)C(=O)[C@@H]2[C@@]3(C)C[C@@H](c4ccoc4)OC(=O)[C@H]3CC[C@]21C | > 1000 |  | 
COCOC(=O)[C@@H]1C[C@H](OC(C)=O)C(=O)[C@@H]2[C@@]3(C)C[C@@H](c4ccoc4)OC(=O)[C@H]3CC[C@]21C | 110 | 191 | 102
C#CCCCOC(=O)[C@@H]1C[C@H](OC(C)=O)C(=O)[C@@H]2[C@@]3(C)C[C@@H](c4ccoc4)OC(=O)[C@H]3CC[C@]21C | > 1000 |  | 
CC(=O)O[C@H]1C[C@@H](C(=O)NC2CC2)[C@]2(C)CC[C@H]3C(=O)O[C@H](c4ccoc4)C[C@]3(C)[C@H]2C1=O | > 1000 |  | 
